Measurements taken from ChEMBL document CHEMBL4257467, “Synthesis and pharmaceutical characterization of site specific mycophenolic acid-modified Xenopus glucagon-like peptide-1 analogs” (Medchemcomm, 2018).
The source made the active and inactive calls. *1 amine or outer side, *2 acyl side, *3 side chain or, on linkers, in order; H or OH if unused. Where a SMILES comes first, the peptide text is derived from it. Side-chain parts run from the residue outwards. The star is where a group is joined. Mycophenolyl = COc1c(C)c2c(c(O)c1C/C=C(\C)CCC(=O)*)C(=O)OC2; γGlu = O=C(O)[C@H](CCC(=O)[*:2])N[*:1]; 12Ado = NCCCCCCCCCCCC(=O)O

Tests used:
[1] = tested on: Mus musculus; experiment: Hypoglycemic activity in non-fasting C57BL/6J m+/+ Lepr db mouse assessed as reduction in blood glucose AUC (0 to 48 hrs) at 25 to 100 nmol/kg, ip by glucometric method; format: functional, organism-based
In short: (§1)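 Non-fasting male db/db mice (30–40 g, 9 weeks, n = 6) with free food and water. Single ip dose at 0 h: liraglutide 25 nmol kg−1, test peptides 25 or 100 nmol kg−1, or saline. Blood glucose by glucometer at 0, 2, 4, 6, 12, 24, 48 h. Rebound time to >15 mmol L−1 and AUC0–48h derived; means ± SD.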

[2] = tested on: Mus musculus; experiment: Hepatotoxicity in C57BL/6J m+/+ Lepr db mouse assessed as serum AST level at 50 nmol/kg, ip administered once daily for 5 weeks (reference value: 75 +/- 7.4 IU/L); format: toxicity, organism-based; conditions: in vivo, 840 h
[3] = tested on: Mus musculus; experiment: Antidiabetic activity in C57BL/6J m+/+ Lepr db mouse assessed as non-fasting blood glucose levels at 50 nmol/kg, ip administered once daily for 5 weeks measured every 4 days during compound dosing; format: functional
[4] = tested on: Mus musculus; experiment: Toxicity in C57BL/6J m+/+ Lepr db mouse assessed as HDL-cholesterol level at 50 nmol/kg, ip administered once daily for 5 weeks (reference value: 1.7 +/- 0.3 mmol/L); format: organism-based; conditions: in vivo, 840 h
[5] = tested on: Mus musculus; experiment: Antidiabetic activity in C57BL/6J m+/+ Lepr db mouse assessed as serum triglyceride level at 50 nmol/kg, ip administered once daily for 5 weeks (reference value: 2.3 +/- 0.3 mmol/L); format: functional
[6] = target: Glucagon-like peptide 1 receptor (Homo sapiens, UniProt P43220); experiment: Agonist activity at human GLP1 receptor expressed in HEK293 cells assessed as increase in cAMP level after 30 mins by HTRF method; format: functional, cell-based
In short: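 HEK293 cells stably expressing human GLP-1 receptor, thawed, suspended in DMEM with 20 mM HEPES, 2 mM L-Glu, 0.5% FBS, 1% pen-strep. Compounds dissolved in DMSO, diluted in assay buffer to 1 × 10−13–1 × 10−6 M final, 30 min at 37 °C in 5% CO2. cAMP read by HTRF. EC50 as means ± SD of three individual experiments, n = 3.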

[7] = tested on: Mus musculus; experiment: Antidiabetic activity in C57BL/6J m+/+ Lepr db mouse assessed as reduction in food intake at 50 nmol/kg, ip administered once daily for 5 weeks measured every 4 days during compound dosing; format: functional, organism-based
[8] = tested on: Mus musculus; experiment: Antidiabetic activity in C57BL/6J m+/+ Lepr db mouse assessed as reduction in glycated hemoglobin level at 50 nmol/kg, ip administered once daily for 5 weeks relative to control; format: functional; design: scale not given: the % may be the effect or the level left
[9] = tested on: Mus musculus; experiment: Antidiabetic activity in C57BL/6J m+/+ Lepr db mouse assessed as increase in non-fasting plasma insulin levels at 50 nmol/kg, ip administered once daily for 5 weeks measured every 4 days during compound dosing; format: functional, organism-based
[10] = tested on: Mus musculus; experiment: Antidiabetic activity in C57BL/6J m+/+ Lepr db mouse assessed as serum total cholesterol level at 50 nmol/kg, ip administered once daily for 5 weeks (reference value: 6.5 +/- 0.4 mmol/L); format: functional
[11] = tested on: Mus musculus; experiment: Antidiabetic activity in C57BL/6J m+/+ Lepr db mouse assessed as serum LDL-cholesterol level at 50 nmol/kg, ip administered once daily for 5 weeks (reference value: 2.2 +/- 0.3 mmol/L); format: functional
[12] = tested on: Mus musculus; experiment: Antidiabetic activity in C57BL/6J m+/+ Lepr db mouse assessed as plasma insulin level at 25 nmol/kg, ip pretreated for 30 mins followed by glucose challenge and measured after 15 mins by ELISA; format: functional
In short: (§2)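 Male db/db mice (30–40 g, 9 weeks, n = 6) fasted 18 h. Saline or peptide 25 nmol kg−1 ip at −30 min, ip glucose 1 g kg−1 at 0 min. Tail-vein glucose by glucometer at −30, 0, 10, 15, 30, 45, 60, 120 min. Plasma insulin by mouse insulin ELISA. AUC0–120min for glucose and insulin calculated; means ± SD.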

[13] = tested on: Mus musculus; experiment: Antidiabetic activity in Kunming mouse assessed as reduction in blood glucose level at 25 nmol/kg, ip pretreated for 30 mins followed by glucose-challenge and measured after 15 to 120 mins by IPGTT; format: functional, organism-based
In short: (§3)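 Male Kunming mice (20–25 g, n = 6) fasted overnight. Peptide or saline 25 nmol kg−1 ip at −30 min, ip glucose 2 g kg−1 at 0 min. Tail-vein blood glucose by glucometer at −30, 0, 15, 30, 60 and 120 min. Glucose AUC0–120min calculated; means ± SD.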

[14] = Half life in Sprague-Dawley rat plasma at 0.5 mL by LC-MS/MS analysis; format: ADME, cell-free; conditions: Sprague-Dawley
In short: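 Plasma from male Sprague-Dawley rats (200–250 g). Peptide in PBS pH 7.4 added to initial 1000 ng ml−1 and incubated at 37 °C for 48 h. Samples at 2, 4, 8, 12, 24, 36, 48 h precipitated with acetonitrile containing 2% formic acid, centrifuged, analysed by LC-MS/MS in MRM mode. Degradation curves in triplicate.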

[15] = tested on: Mus musculus; experiment: Hypoglycemic activity in C57BL/6J m+/+ Lepr db mouse assessed as blood glucose AUC (0 to 120 mins) at 25 nmol/kg, ip pretreated for 30 mins followed by glucose challenge by IPGTT; format: functional, organism-based; in short: as §2
[16] = tested on: Mus musculus; experiment: Hypoglycemic activity in C57BL/6J m+/+ Lepr db mouse assessed as blood glucose level at 25 nmol/kg, ip pretreated for 30 mins followed by glucose challenge and measured after 15 mins by IPGTT; format: functional; in short: as §2
[17] = tested on: Mus musculus; experiment: Antidiabetic activity in C57BL/6J m+/+ Lepr db mouse assessed as reduction in body weight gain at 50 nmol/kg, ip administered once daily for 5 weeks measured every 4 days during compound dosing relative to control; format: functional; design: scale not given: the % may be the effect or the level left
[18] = target: Albumin (Homo sapiens, UniProt P02768); experiment: Binding affinity to human serum albumin after 60 mins by ultrafiltration-based HPLC analysis; format: ADME; conditions: human serum albumin, read-out: PB (converted)
In short: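 Peptide in PBS pH 7.4 (100 μg ml−1) mixed with HSA (10 mg ml−1 in PBS), incubated 60 min at 37 °C. Ultrafiltration through 30 kDa cutoff filter, 30 min at 3500 rpm. Free compound in filtrate by HPLC. Membrane adsorption checked (<4%). Repeated three times.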

[19] = tested on: Mus musculus; experiment: Antidiabetic activity in Kunming mouse assessed as reduction in blood glucose AUC at 25 nmol/kg, ip pretreated for 30 mins followed by glucose-challenge and measured after 15 to 120 mins by IPGTT; format: functional, organism-based; in short: as §3
[20] = tested on: Mus musculus; experiment: Antidiabetic activity in C57BL/6J m+/+ Lepr db mouse assessed as change in blood glucose level at 50 nmol/kg, ip administered once daily for 5 weeks followed by glucose challenge measured after 15 to 120 mins by IPGTT; format: functional, organism-based
[21] = tested on: Mus musculus; experiment: Antidiabetic activity in C57BL/6J m+/+ Lepr db mouse assessed as increase in plasma insulin AUC (0 to 120 mins) at 25 nmol/kg, ip pretreated for 30 mins followed by glucose challenge by ELISA; format: functional, organism-based; in short: as §2
[22] = tested on: Mus musculus; experiment: Hypoglycemic activity in non-fasting C57BL/6J m+/+ Lepr db mouse assessed as rebound time from the lowest glucose level (12 mmol/L) to diabetic glucose level (>15 mmol/L) at 25 nmol/kg, ip by glucometric method; format: functional; in short: as §1
[23] = tested on: Mus musculus; experiment: Hypoglycemic activity in non-fasting C57BL/6J m+/+ Lepr db mouse assessed as rebound time from the lowest glucose level (12 mmol/L) to diabetic glucose level (>15 mmol/L) at 100 nmol/kg, ip by glucometric method; format: functional; in short: as §1
[24] = tested on: Mus musculus; experiment: Antidiabetic activity in C57BL/6J m+/+ Lepr db mouse assessed as reduction in blood glucose AUC (0 to 120 mins) at 50 nmol/kg, ip administered once daily for 5 weeks followed by glucose challenge by IPGTT; format: functional, organism-based
[25] = tested on: Mus musculus; experiment: Hypoglycemic activity in C57BL/6J m+/+ Lepr db mouse assessed as reduction in fasting blood glucose level at 25 nmol/kg, ip pretreated for 30 mins followed by glucose challenge at 6 hrs interval for 24 hrs and measured up to 3 hrs by OGTT; format: functional, organism-based
In short: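 Male db/db mice (30–40 g, 9 weeks, n = 6) fasted 18 h, given saline or peptide 25 nmol kg−1 ip at −0.5 h. Oral glucose 1.5 g kg−1 at 0 h, repeated every 6 h (6, 12, 18 h) over 24 h. Blood glucose by glucometer at 0, 0.25, 0.5, 1, 2 and 3 h after each load.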

[26] = tested on: Mus musculus; experiment: Hepatotoxicity in C57BL/6J m+/+ Lepr db mouse assessed as serum ALT level at 50 nmol/kg, ip administered once daily for 5 weeks (reference value: 61.4 +/- 10 IU/L); format: toxicity, organism-based; conditions: in vivo, 840 h

Sequence of Albumin (P02768 whole entry): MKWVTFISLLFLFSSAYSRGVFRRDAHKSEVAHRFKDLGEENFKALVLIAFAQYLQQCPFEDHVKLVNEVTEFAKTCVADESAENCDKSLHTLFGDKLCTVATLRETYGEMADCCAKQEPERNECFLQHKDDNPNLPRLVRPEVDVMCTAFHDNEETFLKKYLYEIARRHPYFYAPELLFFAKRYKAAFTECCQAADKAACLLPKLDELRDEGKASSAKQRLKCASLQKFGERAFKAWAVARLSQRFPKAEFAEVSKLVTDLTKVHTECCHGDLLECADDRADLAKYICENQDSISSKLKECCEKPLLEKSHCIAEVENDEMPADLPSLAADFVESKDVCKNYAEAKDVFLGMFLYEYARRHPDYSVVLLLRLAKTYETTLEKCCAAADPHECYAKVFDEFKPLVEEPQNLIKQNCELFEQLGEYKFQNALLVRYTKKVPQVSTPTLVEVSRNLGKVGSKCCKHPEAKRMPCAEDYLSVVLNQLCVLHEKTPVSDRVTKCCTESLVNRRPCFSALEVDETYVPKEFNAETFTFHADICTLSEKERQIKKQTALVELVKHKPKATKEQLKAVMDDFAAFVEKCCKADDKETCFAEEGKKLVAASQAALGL
Sequence of Glucagon-like peptide 1 receptor (P43220 whole entry): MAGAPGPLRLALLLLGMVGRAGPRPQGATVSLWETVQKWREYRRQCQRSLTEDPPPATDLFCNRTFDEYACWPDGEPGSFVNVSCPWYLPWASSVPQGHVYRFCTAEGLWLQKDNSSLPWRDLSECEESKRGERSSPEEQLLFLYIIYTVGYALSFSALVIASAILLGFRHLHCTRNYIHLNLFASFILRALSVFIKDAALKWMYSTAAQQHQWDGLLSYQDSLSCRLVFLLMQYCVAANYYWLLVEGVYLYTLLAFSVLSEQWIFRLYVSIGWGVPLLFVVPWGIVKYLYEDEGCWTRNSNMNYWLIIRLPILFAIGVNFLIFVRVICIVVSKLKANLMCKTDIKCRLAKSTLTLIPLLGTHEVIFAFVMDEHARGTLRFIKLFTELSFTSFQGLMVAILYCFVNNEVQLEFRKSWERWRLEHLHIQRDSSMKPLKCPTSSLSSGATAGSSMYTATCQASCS

With “H-HGEGTYTNDVTEYLEEEAAK([γGlu-12Ado-Mycophenolyl])EFIEWLIKGKPSSGAPPSKKKKKK-OH” the Activity [1] was “Active”, the Activity [2] was 62.4 IU/L and the Activity [3] was 11.2 to 14.9 mmol/L. It also gave an Activity [4] of 1.6 mmol/L, an Activity [5] of 1.4 mmol/L and an EC50 [6] of 3.1 nM. For the same compound, the Activity [7] was “Active”, the Activity [8] was 6.7% and the Activity [9] was “Active”. For the same compound, the Activity [10] was 4.5 mmol/L, the Activity [11] was 1.4 mmol/L and the Activity [12] was 18 mIU/L. For the same compound, the Activity [13] was “Active”, the half-life [14] was 39.8 h and the Activity [15] was “Active”. For the same compound, the Activity [16] was 1.07e+07 nmol/L, the Activity [17] was 55% and the fraction unbound at 1 h [18] was 0.146. For the same compound, the Activity [19] was “Active”, the Activity [20] was “Active” and the Activity [21] was “Active”. For the same compound, the Time [22] was 23.8 h, the Time [23] was 38.4 h and the Activity [24] was “Active”. For the same compound, the Activity [25] was “Active” and the Activity [26] was 56.9 IU/L.
With `CC[C@H](C)[C@H](NC(=O)[C@H](CC(C)C)NC(=O)[C@H](Cc1c[nH]c2ccccc12)NC(=O)[C@H](CCC(=O)O)NC(=O)[C@@H](NC(=O)[C@H](Cc1ccccc1)NC(=O)[C@H](CCC(=O)O)NC(=O)[C@H](CCCCNC(=O)CC[C@H](NC(=O)CCCCCCCCCCCNC(=O)CC/C(C)=C/Cc1c(O)c2c(c(C)c1OC)COC2=O)C(=O)O)NC(=O)[C@H](C)NC(=O)[C@H](C)NC(=O)[C@H](CCC(=O)O)NC(=O)[C@H](CCC(=O)O)NC(=O)[C@H](CCC(=O)O)NC(=O)[C@H](CC(C)C)NC(=O)[C@H](Cc1ccc(O)cc1)NC(=O)[C@H](CCC(=O)O)NC(=O)[C@@H](NC(=O)[C@@H](NC(=O)[C@H](CC(=O)O)NC(=O)[C@H](CC(N)=O)NC(=O)[C@@H](NC(=O)[C@H](Cc1ccc(O)cc1)NC(=O)[C@@H](NC(=O)CNC(=O)[C@H](CCC(=O)O)NC(=O)CNC(=O)[C@@H](N)Cc1cnc[nH]1)[C@@H](C)O)[C@@H](C)O)C(C)C)[C@@H](C)O)[C@@H](C)CC)C(=O)N[C@@H](CCCCN)C(=O)NCC(=O)N[C@@H](CCCCN)C(=O)N1CCC[C@H]1C(=O)N[C@@H](CO)C(=O)N[C@@H](CO)C(=O)NCC(=O)N[C@@H](C)C(=O)N1CCC[C@H]1C(=O)N1CCC[C@H]1C(=O)N1CCC[C@H]1C(=O)N[C@@H](CO)C(=O)O` (H-HGEGTYTNDVTEYLEEEAAK([γGlu-12Ado-Mycophenolyl])EFIEWLIKGKPSSGAPPPS-OH) the Activity [1] was “Active”, the EC50 [6] was 5.2 nM and the Activity [12] was 16.5 mIU/L. The Activity [13] was “Active”, the half-life [14] was 34.2 h and the Activity [16] was 1.24e+07 nmol/L. The fraction unbound at 1 h [18] was 0.152, the Activity [19] was “Active” and the Activity [21] was “Active”. The Time [22] was 18.9 h and the Time [23] was 30.4 h.
In the case of SEMAGLUTIDE, the Activity [12] is reported as 17.2 mIU/L, the Activity [13] is reported as “Active” and the Activity [16] is reported as 1.1e+07 nmol/L. The Activity [19] was “Active” and the Activity [21] was “Active”.
